Screening results as filed in PubChem BioAssay.
Rows were chosen to be rich in hits. Some 1.5% of all compounds tested hit in one or more screens of this group.
Mot1-301 SUMO – SUMOylation pathway inhibition by Mot1-301 growth rescue | S. cerevisiae Mot1-301 growth rescue, ATP luminescence, 38.5C; percent above DMSO median, 100 means doubled | growth rescue, % at 18.8 µM | 320,000 compounds, 1% hits;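 active = every valid replicate shows activation above 250% relative to neutral control wells; inactive = the rest, any valid replicate at or below 250%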
Statin myotox sup – suppressors of simvastatin-induced myotoxicity in C2C12 myotubes. 330,000 compounds, 0.78% hits. ATP luminescence, 48 h; scaled: DMSO 0, geranylgeraniol control 100. rescue of ATP level, % at 7.49 µM. AID 602340;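 active = mean ATP rescue above about 67%, or every replicate alone reaching that limit, limit read from the data, passing the limit was not always enough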;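 also: myotubes were challenged with 10 µM simvastatin during compound exposure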
Cneo AK release – Cryptococcus neoformans lysis via adenylate kinase release | C. neoformans lysis, adenylate kinase release luminescence, 4 h; normalised: neutral wells 0, clomiphene wells 100 | lysis activity, % at 15 µM | AID 651654 | 360,000 compounds, 0.2% hits;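 active = mean lysis activity across replicates of at least 80%, whatever share of replicates individually reach that level; inactive = mean lysis activity below 80%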
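Schedule: static 4 h at 37 °C with compound, 1 h detection; system: C. neoformans cells; benchmarks: Clomiphene as positive control; buffer or medium: fresh YPD medium; measure: luminescence rise reflecting yeast cell lysis; measured by: luminescent adenylate kinase detection reagent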
Of the large screens only hits and unclear results are named; the others gave an inactive call.

CC(C(=O)O)n1c(C(F)(F)F)nc2ccccc21 (centres undefined)	Statin myotox sup 131.8
CC=Cc1ccc2n(c1=O)C[C@@H]1[C@@H](CO)[C@H](C(=O)N3CCCCC3)N(Cc3ccccc3)[C@H]21 (mixture of isomers)	Cneo AK release 105.7 (no result: Mot1-301 SUMO)
CNC(=O)C[C@@H]1CC[C@H]2[C@H](COc3ccc(NC(=O)c4ccc(OC)cc4)cc3C(=O)N2C)O1	none (no result: Mot1-301 SUMO)
CCOC(=O)N1CCN(c2c(N3CCN(c4cc(C)ccc4C)CC3)c(=O)c2=O)CC1	Statin myotox sup 102
COc1ccc(-n2cc(CNCCc3nc(C)cc(C)n3)c(-c3ccccc3Cl)n2)cc1	Cneo AK release 93.7
Cc1nn(CC(=O)Nc2cccc(O)c2)c(=O)c2ccccc12	none (no result: Mot1-301 SUMO)
COc1ccccc1CNC(=O)C[C@H]1C[C@H]2c3cc(NC(=O)NC4CCCC4)ccc3O[C@H]2[C@H](CO)O1	none (no result: Mot1-301 SUMO)
CC(C)C#Cc1ccc2c(c1)O[C@@H](CN(C)C(=O)c1ccccn1)[C@@H](C)CN([C@@H](C)CO)S2(=O)=O	none (no result: Mot1-301 SUMO)
O=C(CCc1nnc(CCCCc2ccccc2)o1)N1CCCC(O)C1 (centres undefined)	Mot1-301 SUMO 276
Cc1ccccc1-c1ccc([C@@H]2[C@H]3CN(S(C)(=O)=O)CCCCN3[C@H]2CO)cc1	none (no result: Mot1-301 SUMO)
COc1cccc(OCC(=O)Nc2ccncc2)c1	none
Cc1ccc(S(=O)(=O)Nc2ccc3c(c2)C(=O)N([C@@H](C)CO)C[C@H](C)[C@H](CN(C)S(=O)(=O)c2ccc(Cl)cc2)OCCCC[C@@H](C)O3)cc1	Cneo AK release 103 (no result: Mot1-301 SUMO, Statin myotox sup)
CO[C@H]1CN(C)C(=O)c2cc(NS(=O)(=O)c3cccc(F)c3)ccc2OC[C@@H](C)NC[C@@H]1C	none (no result: Mot1-301 SUMO)
CCc1ccccc1N(CC)C(=O)c1cn(CC)c(=O)c2cc(OC)c(OC)cc12	none
C[C@H]1CN([C@@H](C)CO)S(=O)(=O)c2ccc(C3=CCCCC3)cc2O[C@H]1CN(C)C(=O)c1ccncc1	none (no result: Mot1-301 SUMO)
CSCCC(NC(=O)c1ccccc1)C(=O)N1CCN(C(=O)c2ccccc2)CC1 (centres undefined)	none
COc1ccc(-n2c(=O)/c(=C\c3cccs3)s/c2=C(/C#N)C(=O)NCCN2CCOCC2)cc1	none
O=C(Cc1ccccn1)N[C@H]1C=C[C@@H](CC(=O)N2CCCCC2)O[C@H]1CO	none (no result: Mot1-301 SUMO)
C[C@@H]1CCCCO[C@@H](CN(C)Cc2ccc(C(F)(F)F)cc2)[C@@H](C)CN([C@@H](C)CO)C(=O)c2cc(NS(C)(=O)=O)ccc2O1	none (no result: Mot1-301 SUMO, Statin myotox sup)
C[C@H](NC(=O)[C@@H]1[C@@H](CO)[C@@H]2Cn3c(cccc3=O)[C@H]1N2C(=O)C1CCCC1)c1ccccc1	none (no result: Mot1-301 SUMO)
Cc1ccc(N/N=C/c2cccnc2)cc1	Mot1-301 SUMO 289 (no result: Statin myotox sup)
CCCCSc1nc(C)cc(SCC(=O)N/N=C/c2cccc(OC)c2O)n1	Statin myotox sup 126
CCc1ccc(NC(=O)CN(c2cccc(C)c2)S(C)(=O)=O)cc1	Statin myotox sup 99.9
C[C@@H]1CN([C@@H](C)CO)C(=O)c2cc(NC(=O)C3CCCCC3)ccc2O[C@@H](C)CCCCO[C@H]1CN(C)Cc1ccc(C(F)(F)F)cc1	none (no result: Mot1-301 SUMO, Statin myotox sup)
C[C@@H]1CN([C@H](C)CO)C(=O)Cc2cc(NC(=O)Cc3cn(C)c4ccccc34)ccc2O[C@H]1CN(C)S(=O)(=O)c1ccc(F)cc1	none (no result: Mot1-301 SUMO)
C[C@H]1CN([C@@H](C)CO)C(=O)c2cc(NS(=O)(=O)c3cccs3)ccc2O[C@H]1CN(C)C(=O)Nc1cccc2ccccc12	none (no result: Mot1-301 SUMO)
COc1ccccc1OCC(=O)OCC(=O)NCCN1C(=O)CSC1=O	none (no result: Statin myotox sup)
O=[N+]([O-])c1ccc(S(=O)(=O)N2CCN(C3CCN(Cc4ccccc4)CC3)CC2)cc1	Mot1-301 SUMO 379.3
O=C(C[C@H]1C[C@@H]2c3cc(NC(=O)NC4CCCC4)ccc3O[C@@H]2[C@H](CO)O1)NCc1ccccc1	none (no result: Mot1-301 SUMO)
O=C(OCc1nc2ccccc2s1)c1cnccn1	Statin myotox sup 132 (no result: Cneo AK release)
C[C@@H]1CCCCO[C@H](CN(C)C(=O)NC2CCCCC2)[C@H](C)CN([C@H](C)CO)C(=O)c2cc(NC(=O)NC3CCCCC3)ccc2O1	none (no result: Mot1-301 SUMO, Statin myotox sup)
CNC[C@H]1Oc2ncc(Br)cc2C(=O)N([C@H](C)CO)C[C@H]1C	none (no result: Mot1-301 SUMO)
C[C@H](CO)N1C[C@H](C)[C@H](CN(C)Cc2ccc(Cl)c(Cl)c2)Oc2ccc(NS(=O)(=O)c3ccc(Cl)cc3)cc2CC1=O	none (no result: Mot1-301 SUMO)
C[C@@H]1CN([C@@H](C)CO)C(=O)c2cc(NS(=O)(=O)c3cn(C)cn3)ccc2O[C@@H](C)CCCCO[C@H]1CN(C)S(=O)(=O)c1ccc(F)cc1	none (no result: Mot1-301 SUMO, Statin myotox sup)
CC1CN(C(=O)N[C@@H](Cc2ccccc2)C(=O)O)CC(C)O1 (some centres undefined)	Statin myotox sup 85.9
Cc1cccn2c(=O)c3cc(C#N)c(=N)n(CCN4CCOCC4)c3nc12	Statin myotox sup 104 (no result: Mot1-301 SUMO)
NC(=O)c1cccc(N=Cc2cc(Cl)cc(Cl)c2O)c1	none (no result: Mot1-301 SUMO, Cneo AK release)
O=C(c1cccc(F)c1)N1CC[C@@H]2[C@H](CO)Nc3ccc(-c4cccc(F)c4)cc3[C@@H]21	none (no result: Mot1-301 SUMO)
CC(=O)OC[C@]12CC[C@H]3[C@@](C)(CC[C@H]4C(C)(C)CCC[C@]34C)[C@@H]1C[C@H](C1=CC(=O)O[C@H]1OC(C)=O)O2	Mot1-301 SUMO 910 (no result: Statin myotox sup, Cneo AK release)
CNC[C@@H]1OCCCC[C@@H](C)Oc2ccc(NS(=O)(=O)c3c(C)noc3C)cc2C(=O)N([C@@H](C)CO)C[C@H]1C	none (no result: Mot1-301 SUMO, Statin myotox sup)
C[C@H](CO)N1C[C@H](C)[C@H](CN(C)Cc2ccccc2F)Oc2cc(C3=CCCC3)ccc2S1(=O)=O	Cneo AK release 101 (no result: Mot1-301 SUMO)
Cc1ccc(S(=O)(=O)Nc2ccc3c(c2)CC(=O)N([C@@H](C)CO)C[C@H](C)[C@@H](CN(C)Cc2ccc(Cl)c(Cl)c2)O3)cc1	Statin myotox sup 71.5 (no result: Mot1-301 SUMO)
CC(=O)Cn1c(C(F)(F)F)nc2ccccc21	none (no result: Cneo AK release)
Cc1ccccc1-c1nc(CN2CCC(C(=O)NCCCN3CC(C)CC(C)C3)CC2)c(C)o1 (centres undefined)	Mot1-301 SUMO 558.6
Cc1cccc(C(=O)Nc2cc(OCc3cccc(F)c3)c(Cl)cc2Cl)c1	Statin myotox sup 113
CCC1(c2ccccc2)ON(c2c(Br)cccc2Br)C1=O (centres undefined)	Mot1-301 SUMO 718
Cc1ccc(OCc2nc(-c3ccccn3)no2)cc1	none
Cc1cc(C)n2c(SCC(=O)NC3CCCC(C)C3C)nnc2n1 (centres undefined)	none (no result: Statin myotox sup, Cneo AK release)
O=C(COc1ccccc1F)NCCc1ccc2c(c1)OCCO2	Statin myotox sup 125.7
CC(C)Nc1nc(NC(C)C)nc(Nn2cnnc2)n1	none (no result: Statin myotox sup, Cneo AK release)
O=C(C[C@H]1C[C@H]2c3cc(NC(=O)CC4CC4)ccc3O[C@H]2[C@@H](CO)O1)NCc1cccc(F)c1	none (no result: Mot1-301 SUMO)
CCOCCn1c(N2CCN(c3ccc(OC)cc3)CC2)nc2c1c(=O)[nH]c(=O)n2C	Statin myotox sup 103.0
C[C@H](CO)N1C[C@H](C)[C@H](CN(C)S(=O)(=O)c2ccc(F)cc2)Oc2ccc(NC(=O)CCC(F)(F)F)cc2CC1=O	none (no result: Mot1-301 SUMO)
C[C@H](CO)N1C[C@H](C)[C@H](CN(C)C(=O)c2ccccn2)Oc2ncc(-c3ccccc3)cc2C1=O	Cneo AK release 81 (no result: Mot1-301 SUMO)
N#CC1CN(C(c2ccccc2)c2ccccc2)C1	Statin myotox sup 106.9 (no result: Mot1-301 SUMO)
COc1ccc(OCC(=O)N2CCN(c3nnc(-c4ccccc4)c4ccccc34)CC2)cc1	none (no result: Statin myotox sup)
Cc1ccc2c(c1)N(Cc1ccccc1)C(=O)C(C)O2 (centres undefined)	none (no result: Mot1-301 SUMO)
C/C=C/c1ccc2c(c1)O[C@H](CN(C)C(=O)CC)[C@H](C)CN([C@H](C)CO)S2(=O)=O	none (no result: Mot1-301 SUMO)
O=C1C(SC(F)(F)C(F)F)=C(C(F)(F)F)OC2C3C=CC(C3)C12 (centres undefined)	Statin myotox sup 107
CCn1c(=O)c(-c2ccccc2)c(O)c2ccccc21	none
CO[C@@H]1CN(C)C(=O)c2cc(NC(=O)Nc3ccccc3)ccc2OC[C@H](C)N(C(C)=O)C[C@@H]1C	none (no result: Mot1-301 SUMO)
O=C(C[C@H]1CC[C@H]2[C@@H](COC[C@@H](O)CN2Cc2ccccc2)O1)NCCCN1CCOCC1	none (no result: Mot1-301 SUMO)
CC1CCc2nc(NC(=O)CN3CCOCC3)sc2C1 (centres undefined)	none
CCN1C(=O)c2cccc3c(S(=O)(=O)Nc4ccccc4)ccc1c23	none
